Source: ChEMBL document CHEMBL1156065, “Structure-activity relationship study on alpha1 adrenergic receptor antagonists from beer” (Bioorg Med Chem Lett, 2009)

Assays:
[1] = biological target: T1, Alpha-1A adrenergic receptor (Rattus norvegicus, UniProt P43140); test: Antagonist activity at rat alpha1A adrenoceptor assessed as inhibition of phenylephrine-induced contraction of caudal artery; type: functional, tissue-based
T1 sequence (P43140 whole entry): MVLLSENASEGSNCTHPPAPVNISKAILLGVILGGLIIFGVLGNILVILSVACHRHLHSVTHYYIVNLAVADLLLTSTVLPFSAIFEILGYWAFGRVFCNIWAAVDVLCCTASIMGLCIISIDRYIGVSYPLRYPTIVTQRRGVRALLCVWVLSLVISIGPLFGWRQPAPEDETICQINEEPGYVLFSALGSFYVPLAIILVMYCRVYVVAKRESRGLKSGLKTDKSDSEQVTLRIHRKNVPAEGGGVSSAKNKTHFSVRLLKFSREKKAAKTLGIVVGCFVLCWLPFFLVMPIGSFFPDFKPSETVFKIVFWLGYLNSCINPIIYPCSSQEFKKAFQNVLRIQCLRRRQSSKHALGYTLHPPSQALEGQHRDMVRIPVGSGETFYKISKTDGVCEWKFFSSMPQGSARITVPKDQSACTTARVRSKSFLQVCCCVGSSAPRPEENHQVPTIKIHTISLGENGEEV
Method in brief: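 Isometric tension at 1 g resting load, equilibrated 30 to 60 min with repeated washes. Contraction induced by submaximal phenylephrine. After the response stabilized, test sample was added at increasing concentrations, up to 15 min per concentration or until the response was stable.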

[2] = biological target: T1, Alpha-1A adrenergic receptor; test: Displacement of [3H]prazosin from rat salivary gland alpha1A adrenoceptor
Method in brief: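 Rat salivary gland homogenate incubated with test samples and 0.06 nM [3H]-prazosin at 22 °C for 60 min. Stopped by vacuum filtration through glass-fiber filters, washed with 50 mM Tris–HCl, counted by liquid scintillation. Nonspecific binding defined with phentolamine and subtracted from total binding. IC50 taken as the concentration inhibiting specific binding by 50%.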

Compound | IC50 [1] [µM] | IC50 [2] [nM]
N=C(N)NCCCCNC(=O)/C=C/c1ccc2c(c1)[C@H](C(=O)NCCCCNC(=N)N)[C@@H](c1ccc(O)cc1)O2 [HORDATINE A] | 19.3 | 310
N=C(N)NCCCCNC(=O)/C=C/c1ccc(O)cc1 | > 100 | 57600
N=C(N)NCCCCNC(=O)/C=C/c1ccc2c(c1)[C@@H](C(=O)NCCCCNC(=N)N)[C@@H](c1ccc(O)cc1)O2 | 17.7 | 2440
N=C(N)NCCCCNC(=O)/C=C/c1ccc2c(c1)[C@@H](C(=O)NCCCCNC(=N)N)[C@H](c1ccc(O)cc1)O2 | 14.3 | 290
COC(=O)[C@@H]1c2cc(/C=C/C(=O)NCCCCNC(=N)N)ccc2O[C@H]1c1ccc(O)cc1 | 9.72 | 560
COC(=O)[C@H]1c2cc(/C=C/C(=O)NCCCCNC(=N)N)ccc2O[C@@H]1c1ccc(O)cc1 | 42.2 | 2160
N=C(N)NCCCCNC(=O)[C@H]1c2cc(/C=C/C(=O)O)ccc2O[C@@H]1c1ccc(O)cc1 | > 100 | > 100000
N=C(N)NCCCCNC(=O)[C@@H]1c2cc(/C=C/C(=O)O)ccc2O[C@H]1c1ccc(O)cc1 | > 100 | > 100000
N=C(N)NCCCCNC(=O)/C=C/c1ccc2c(c1)[C@H](C(=O)NCCCCNC(=N)N)[C@H](c1ccc(O)cc1)O2 [APERIDINE] | 4.9 | 420
